Bioassay records deposited in PubChem by Broad Institute.
Cneo AK release: Cryptococcus neoformans lysis via adenylate kinase release; C. neoformans lysis, adenylate kinase release luminescence, 4 h; normalised: neutral wells 0, clomiphene wells 100; lysis activity, % at 15 µM; 0.2% of 360,000 active;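 active means mean lysis activity across replicates of at least 80%, whatever share of replicates individually reach that level; inactive means mean lysis activity below 80%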
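Test system: log-phase Cryptococcus neoformans yeast cells. Input: 5 × 10^6 yeast cells/mL. Medium: fresh YPD growth medium. Doses: single dose. Incubation: static 4 h at 37 °C with compound, 1 h detection. Measured by: luminescent adenylate kinase detection reagent. Read-out: signal increase indicating cell lysis. Benchmarks: Clomiphene.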
rRNA inh HTS: inhibitors of bacterial rRNA selective over humanized ribosomes; E. coli WT GFP vs humanized-ribosome RFP mutants, fluorescence, 24 h; active compounds read low; DMSO median 0, no signal -100; GFP signal change (wild-type ribosome), % (no concentration beside the values); 1.6% of 350,000 active;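 active means significant combined selectivity score with lowered wild-type GFP, culture density cut under 30%, mutant RFP and density less affected; inactive means any of these conditions unmet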
C2C12 statin: protects C2C12 myotubes from simvastatin toxicity; ATP luminescence, 48 h; scaled: DMSO 0, geranylgeraniol control 100; rescue of ATP level, % at 7.49 µM; 0.78% of 330,000 active;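 active means mean ATP rescue above about 67%, or every replicate alone reaching that limit, limit read from the data, passing the limit was not always enough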;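 further: myotubes were challenged with 10 µM simvastatin during compound exposure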
PGC1a acetyl inh: lowers PGC1a acetylation signal in U2OS cells. AID 651687. inhibition, % at 15.6 µM. AlphaScreen anti-acetyl-lysine; with virally co-expressed GCN5 acetyltransferase. 0.17% of 350,000 active;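 active means every replicate shows inhibition of at least 40%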;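 further: 0% = neutral control wells and 100% = positive control wells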
SIRT5 block: sirtuin-5 (human) deacylase inhibition | Purified SirT5, succinyl-peptide AMC, trypsin-coupled fluorescence | inhibition, % at 15 µM | 1.1% of 330,000 active | AID 652115; in the data active means inhibition above about 15%
Target sequence (Q9NXA8 whole entry, looked up): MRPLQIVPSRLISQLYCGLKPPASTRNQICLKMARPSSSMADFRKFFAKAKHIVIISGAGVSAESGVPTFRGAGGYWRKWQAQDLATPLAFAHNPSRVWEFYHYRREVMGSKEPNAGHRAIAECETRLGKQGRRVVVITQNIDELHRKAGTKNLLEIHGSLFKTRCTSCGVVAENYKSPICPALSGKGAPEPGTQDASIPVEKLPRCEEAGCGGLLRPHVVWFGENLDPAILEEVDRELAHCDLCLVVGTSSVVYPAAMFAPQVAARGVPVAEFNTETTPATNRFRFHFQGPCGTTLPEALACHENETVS
S100A4 MyoIIA: inhibitors of human S100A4 binding to myosin IIA peptide; S100A4/TAMRA-MyoIIA peptide fluorescence polarization; inhibition, % at 10.7 µM; 0.14% of 360,000 active; AID 652163;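 active means mean inhibition of at least 70% across replicates, with every replicate also reaching that level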
Target sequence (P26447 whole entry, looked up): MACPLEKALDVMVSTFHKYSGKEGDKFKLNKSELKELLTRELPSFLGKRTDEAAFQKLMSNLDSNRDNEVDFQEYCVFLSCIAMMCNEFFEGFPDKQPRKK
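Material: S100A4 monomer (human). Medium: Calcium-containing HEPES buffer, pH 7.2. Probe or stimulus: labelled myosin peptide probe, 5 nM. Compound dosing: one concentration per compound. Timing: polarization read 5 min after assay mix addition, stable 5–60 min. Benchmarks: DMSO as neutral control, TFP as positive control.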
* hit, by the source's call; u = inconclusive; x = not tested or not shown. Shown are actives, neighbours in structure and some others; about 3% of the full set was active somewhere.

SMILES	Cneo AK release	rRNA inh HTS	C2C12 statin	PGC1a acetyl inh	SIRT5 block	S100A4 MyoIIA
CCNC(=O)[C@@H]1[C@@H](CO)[C@@H]2Cn3c(ccc(-c4ccccc4)c3=O)[C@@H]2N1CC	15	1	4	x	10	78*
COc1ccc(CC2(CO)COc3ccccc3C2=O)cc1 (stereo not drawn)	x	-28*	x	x	-14	-9
CCOc1cc(/C=N/NC(=O)CCCC(=O)NC2CCCCC2)ccc1O	102*	-8	x	-10	1	-1
CN1C(=O)c2cc(NC(=O)c3cc(F)cc(F)c3)ccc2OC[C@H]2O[C@H](CC(=O)O)CC[C@H]21	-1	0	-17	0	-1	3
COc1cccc(OC)c1C(=O)NC(=S)Nc1ccc2oc(-c3ccncc3)nc2c1	0	-14*	6	1	-1	2
COc1cc(C)c(Cl)cc1S(=O)(=O)NCCCN1CCOCC1	-2	x	-23	-12	x	x
COc1cc2c(C(=O)NCCCN3CCN(c4cccc(Cl)c4)CC3)cn(C)c(=O)c2cc1OC	1	x	122*	6	x	x
COc1ccccc1N1CCN(C(=O)c2cc(-c3ccc(F)cc3)[nH]c2C)CC1	3	-1	119*	5	-1	-7
C[C@@H]1CN([C@@H](C)CO)C(=O)CCCn2nncc2CO[C@@H]1CN(C)C	x	2	1	9	x	x
CCCC1c2ccsc2CCN1C(=S)NC (stereo not drawn)	x	-36*	x	x	-5	1
CSC1=NCCN1C(=O)Cc1ccc(-c2ccccc2)cc1	x	-19*	x	3	-1	2
COC(=O)[C@]12CCCCC=C1N(Cc1cccc3ccccc13)C(=O)[C@H](CC(=O)NCC1CCCCC1)C2	x	7	x	x	22*	-4
O=C(C[C@@H]1C[C@@H]2c3cc(NC(=O)c4cccnc4)ccc3O[C@@H]2[C@@H](CO)O1)NCC1CC1	-6	-3	5	-6	2	-2
O=C(c1ccccc1F)N1CC(=O)N2[C@H](CO)[C@@H](c3ccc(C#Cc4ccc(F)cc4)cc3)[C@H]2C1	x	-45	x	-7	0	-2
C[C@@H]1CN([C@@H](C)CO)C(=O)c2cc(N(C)C)ccc2O[C@H]1CN(C)S(=O)(=O)c1cn(C)cn1	11	3	-30	4	-2	-6
COc1cc(CNc2nnnn2C)ccc1OCc1c(F)cccc1Cl	x	5	7	x	-1	7
CC1=NOC(=O)/C1=C\c1ccc(-c2ccc(Cl)c(C(=O)O)c2)o1	x	5	x	8	22*	-1
C[C@@H]1CN([C@H](C)CO)C(=O)c2cccc(NC(=O)Nc3ccc(F)cc3)c2O[C@H]1CN(C)Cc1ccc(Oc2ccccc2)cc1	-1	-2	32	-9	4	7
Cc1ccc(C(=O)NNC(=O)c2cccc(Br)c2)cc1	-1	8	11	u	-2	8
CCOc1ccccc1N1CCN(C(=O)c2ccccc2OCc2c(C)noc2C)CC1	0	-16*	1	-6	1	3
Cc1ccc2c(Cl)c(C)c(N3CCCC3)nc2n1	29	-36*	x	-3	4	22
CC(C)NC(=O)Nc1ccc2c(c1)C(=O)N([C@H](C)CO)C[C@@H](C)[C@H](CN(C)S(=O)(=O)c1ccccc1)O2	0	3	-15	-4	-1	-7
COc1ccc(C(=O)NC(=S)N2CCCc3ccccc32)cc1OC	-2	-20	6	-3	112*	30
COC(=O)Nc1ccc(Cn2cc(C(F)(F)F)ccc2=O)cc1	x	6	x	1	17*	1
C[C@@H]1CCCCO[C@H](CN(C)Cc2ccc(C(F)(F)F)cc2)[C@H](C)CN([C@@H](C)CO)C(=O)c2cc(NC(=O)CCC(F)(F)F)ccc2O1	5	3	-17	-7	5	-22
C[C@H]1CCCCO[C@H](CN(C)S(=O)(=O)c2cn(C)cn2)[C@@H](C)CN([C@@H](C)CO)C(=O)c2cc(NC(=O)NC3CCCCC3)ccc2O1	1	2	x	-5	-1	39
